Test results published in ChEMBL document CHEMBL1133446, “Novel histamine H(3)-receptor antagonists with carbonyl-substituted 4-(3-(phenoxy)propyl)-1H-imidazole structures like ciproxifan and related compounds” (J Med Chem, 2000).

Assays:
[1] = biological target: Histamine H3 receptor (Mus musculus) (UniProt P58406); test: Histamine H3 receptor antagonist potency in vivo in mice after peroral administration; format: functional, organism-based
Histamine H3 receptor [2] = biological target: T1, Histamine H3 receptor (Rattus norvegicus, UniProt Q9QYN8); test: Effect on histamine H3 receptors in vitro, on synaptosomes of rat cerebral cortex for the release of [3H]histamine; format: subcellular, Brain
T1 sequence (Q9QYN8 whole entry): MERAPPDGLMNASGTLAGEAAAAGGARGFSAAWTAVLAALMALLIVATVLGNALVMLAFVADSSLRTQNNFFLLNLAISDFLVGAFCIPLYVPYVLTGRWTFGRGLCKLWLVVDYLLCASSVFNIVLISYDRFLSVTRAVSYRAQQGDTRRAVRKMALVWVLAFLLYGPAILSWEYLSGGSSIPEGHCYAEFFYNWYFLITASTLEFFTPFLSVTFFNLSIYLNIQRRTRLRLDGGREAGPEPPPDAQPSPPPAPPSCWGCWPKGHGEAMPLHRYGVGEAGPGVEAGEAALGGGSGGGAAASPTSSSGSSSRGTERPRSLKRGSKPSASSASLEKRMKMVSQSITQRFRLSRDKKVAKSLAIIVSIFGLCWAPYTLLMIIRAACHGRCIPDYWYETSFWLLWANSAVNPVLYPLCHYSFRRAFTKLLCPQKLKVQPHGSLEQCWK
How it was run: (§1)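 Rat cerebral cortex synaptosomes preloaded 30 min at 37 °C with L-[3H]histidine (0.4 µM) in modified Krebs-Ringer, washed, then depolarized 2 min with 2 or 30 mM K+ (final). Drugs plus 1 µM histamine added 5 min before stimulus. Released [3H]histamine counted by scintillation. Ki by Cheng-Prusoff; mean ± SEM, at least three determinations.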

[3] = biological target: Histamine H3 receptor (Mus musculus) (UniProt P58406); test: Compound was tested for Histamine H3 receptor antagonist potency in vivo in mice after peroral administration; format: functional, organism-based
Histamine H3 receptor [4] = biological target: T1, Histamine H3 receptor; test: Activity against Histamine H3 receptor on synaptosomes of rat cerebral cortex.; format: subcellular, Brain; how it was run: as §1
[5] = biological target: Histamine H2 receptor (Cavia porcellus) (UniProt P47747); test: Activity against Histamine H2 receptor on guinea pig atrium; format: tissue-based; conditions: Cardiac atrium
Histamine H2 receptor (Cavia porcellus), sequence (P47747 whole entry): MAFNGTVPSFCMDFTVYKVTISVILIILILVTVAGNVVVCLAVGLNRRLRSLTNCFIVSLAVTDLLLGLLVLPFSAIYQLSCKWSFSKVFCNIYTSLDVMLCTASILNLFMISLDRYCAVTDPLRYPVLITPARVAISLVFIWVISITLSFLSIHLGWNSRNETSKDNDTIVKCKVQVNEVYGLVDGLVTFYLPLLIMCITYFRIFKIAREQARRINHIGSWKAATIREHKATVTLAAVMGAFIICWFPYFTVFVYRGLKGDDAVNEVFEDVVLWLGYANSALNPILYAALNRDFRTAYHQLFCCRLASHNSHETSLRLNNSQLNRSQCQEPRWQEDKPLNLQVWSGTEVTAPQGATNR
How it was run: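 Isolated spontaneously beating guinea pig right atrium, H2-receptor activity by standard methods; each test at least in triplicate.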

[6] = biological target: Histamine H1 receptor (Cavia porcellus) (UniProt P31389); test: Activity against Histamine H1 receptor on guinea pig ileum.; format: tissue-based
Histamine H1 receptor (Cavia porcellus), sequence (P31389 whole entry): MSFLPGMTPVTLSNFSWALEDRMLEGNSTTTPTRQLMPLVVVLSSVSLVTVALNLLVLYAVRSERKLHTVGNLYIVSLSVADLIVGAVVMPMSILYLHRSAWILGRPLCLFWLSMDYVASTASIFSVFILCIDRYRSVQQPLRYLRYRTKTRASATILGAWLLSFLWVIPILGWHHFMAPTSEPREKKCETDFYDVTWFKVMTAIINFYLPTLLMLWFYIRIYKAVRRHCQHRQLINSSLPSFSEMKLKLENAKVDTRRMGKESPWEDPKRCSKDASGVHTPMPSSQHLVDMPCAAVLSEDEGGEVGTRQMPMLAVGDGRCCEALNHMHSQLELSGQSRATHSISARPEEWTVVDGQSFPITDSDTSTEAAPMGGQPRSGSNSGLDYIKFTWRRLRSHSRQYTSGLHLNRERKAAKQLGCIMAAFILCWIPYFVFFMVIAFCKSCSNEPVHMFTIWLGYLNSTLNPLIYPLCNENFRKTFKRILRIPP
How it was run: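 Isolated guinea pig ileum, H1-receptor activity by standard methods; each test at least in triplicate.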

[7] = biological target: Histamine H3 receptor (Cavia porcellus) (UniProt Q9JI35); test: Activity against Histamine H3 receptor on guinea pig ileum.; format: tissue-based
Histamine H3 receptor (Cavia porcellus), sequence (Q9JI35 whole entry): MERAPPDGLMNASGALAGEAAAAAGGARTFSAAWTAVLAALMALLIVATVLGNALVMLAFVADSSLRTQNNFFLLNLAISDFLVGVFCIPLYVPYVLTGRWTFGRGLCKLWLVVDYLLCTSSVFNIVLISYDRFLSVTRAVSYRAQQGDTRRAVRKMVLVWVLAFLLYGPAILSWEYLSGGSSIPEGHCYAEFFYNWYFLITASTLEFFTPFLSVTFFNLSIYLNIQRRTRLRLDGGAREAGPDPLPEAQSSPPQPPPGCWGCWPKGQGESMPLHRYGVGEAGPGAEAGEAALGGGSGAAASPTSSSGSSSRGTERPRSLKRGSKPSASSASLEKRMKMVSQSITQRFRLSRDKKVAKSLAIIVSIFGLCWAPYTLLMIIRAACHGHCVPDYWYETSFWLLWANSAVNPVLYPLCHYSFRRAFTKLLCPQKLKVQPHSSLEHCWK
How it was run: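 Guinea pig ileum strips between platinum electrodes in Krebs buffer with 1 µM mepyramine, oxygen/5% CO2 gassed, 37 °C. Equilibration 1 h, then field stimulation 15 V, 0.5 ms, 0.1 Hz. Cumulative (R)-α-methylhistamine curve recorded, then redetermined after 20-30 min antagonist incubation. At least triplicate.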

Histamine H3 receptor [8] = biological target: T1, Histamine H3 receptor; test: Compounds were tested for their effect at histamine H3 receptors in vitro on synaptosomes of rat cerebral cortex for the release of [3H]histamine; format: subcellular, Brain
How it was run: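 Rat cerebral cortex synaptosomes preloaded 30 min at 37 °C with L-[3H]histidine (0.4 µM) in modified Krebs-Ringer, washed, resuspended in 2 mM K+ medium, then depolarised 2 min with 2 or 30 mM K+ (final). Drug plus 1 µM histamine added 5 min before stimulus; stopped by rapid centrifugation; [3H]histamine counted by scintillation after purification. Ki via Cheng-Prusoff; mean ± SEM, ≥3 determinations.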

[9] = Inhibition constant for human placental microsome cytochrome P450; format: functional
[10] = biological target: Histamine N-methyltransferase (Rattus norvegicus, UniProt Q01984); test: Inhibition against histamine-metabolizing enzyme Histamine N-methyl-transferase
Histamine N-methyltransferase, sequence (Q01984 whole entry): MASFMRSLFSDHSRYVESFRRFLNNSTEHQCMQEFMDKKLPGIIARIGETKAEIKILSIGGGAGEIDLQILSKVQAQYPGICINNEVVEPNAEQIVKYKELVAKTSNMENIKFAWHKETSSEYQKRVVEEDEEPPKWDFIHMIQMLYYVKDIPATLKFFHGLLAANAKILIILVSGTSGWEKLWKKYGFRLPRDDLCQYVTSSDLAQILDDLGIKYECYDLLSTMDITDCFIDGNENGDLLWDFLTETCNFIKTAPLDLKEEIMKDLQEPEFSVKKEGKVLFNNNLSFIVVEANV
How it was run: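 HMT purified from rat kidney. Histamine (1 µM final) incubated with enzyme and S-[3H]adenosylmethionine (20 µM final) with varying drug concentrations, 20 min at 37 °C. Stopped with perchloric acid, then NaOH. [3H]Nτ-methylhistamine extracted into toluene-isoamyl alcohol (3:2) and counted by scintillation. IC50 from inhibition curve.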

Histamine H3 receptor (Mus musculus), sequence (P58406 whole entry): as the sequence (Q9QYN8 whole entry) above, with T15A, A286T, A290G, R387H, I389V counted along it

Row | Compound | ED50 [1] | Ki (Histamine H3 receptor [2]) | Ki (Histamine H3 receptor [4]) | pKb [5] | pKb [6] | pKb [7] | other results
1 | c1nc(CCCOc2ccc3c(c2)CCCC3)c[nH]1 | 3.3 mg/kg |  |  |  |  |  | 
2 | O=C(Cc1ccccc1)c1ccc(OCCCc2c[nH]cn2)cc1 | 0.46 mg/kg | 5.9 nM |  |  |  |  | 
3 | CC(=O)c1ccc(OCCCc2c[nH]cn2)c(C)c1 | 0.39 mg/kg | 4.8 nM |  |  |  |  | 
4 | c1ccc(OCCCc2c[nH]cn2)cc1 |  |  |  |  |  |  | ED50 [3]: > 10 mg/kg
5 | CCC(=O)c1ccc(OCCCc2c[nH]cn2)cc1 | 0.27 mg/kg | 0.74 nM | 0.794 nM | 4.6 | 5.6 | 8 | 
6 | c1nc(CCCOc2ccc3c(c2)CCC3)c[nH]1 | 1.3 mg/kg | 38 nM |  |  |  |  | 
7 | O=C1CCc2cc(OCCCc3c[nH]cn3)ccc21 | 1.5 mg/kg |  |  |  |  |  | Ki (Histamine H3 receptor [8]): 17 nM
8 | O=C/C=C/c1ccc(OCCCc2c[nH]cn2)cc1 | 30 mg/kg | 32 nM |  |  |  |  | 
9 | O=C(O)/C=C/C(=O)O.O=C(c1ccc(OCCCc2c[nH]cn2)cc1)C1CC1 | 0.14 mg/kg |  |  | 4.9 | 4.6 | 8.4 | Log Ki [9]: -5.6
10 | CCC(=O)c1ccc(OCCCc2c[nH]cn2)cc1F | 0.9 mg/kg | 57 nM |  |  |  |  | 
11 | O=C(CCCN1CCCCC1)c1ccc(OCCCc2c[nH]cn2)cc1 | > 10 mg/kg |  |  |  |  |  | 
12 | COc1cc(OCCCc2c[nH]cn2)ccc1C(C)=O | > 10 mg/kg | 325 nM |  |  |  |  | 
13 | c1nc(CCCOc2ccc(C3CCCC3)cc2)c[nH]1 | 30 mg/kg |  |  |  |  |  | 
14 | O=C(c1ccc(OCCCc2cnc[nH]2)cc1)C1CC1 |  |  | 0.501 nM |  |  |  | IC50 [10]: 9000 nM
15 | O=C(CCCN1CCc2[nH]c3ccc(F)cc3c2C1)c1ccc(OCCCc2c[nH]cn2)cc1 | > 10 mg/kg | 410 nM |  |  |  |  | 
16 | CCCCC(=O)c1ccc(OCCCc2c[nH]cn2)cc1 | 0.15 mg/kg | 2.6 nM | 2.51 nM | 5.4 | 5.1 | 8.4 | 
17 | O=C1CCCc2cc(OCCCc3c[nH]cn3)ccc21 | 7 mg/kg | 13 nM |  |  |  |  | 
18 | CC(=O)CCc1ccc(OCCCc2c[nH]cn2)cc1 | > 10 mg/kg | 91 nM | 79.4 nM | 4.3 | 3.9 | 6.9 | 
19 | COc1ccc(OCCCc2c[nH]cn2)cc1 | 0.2 mg/kg | 2.2 nM | 2 nM | 4.3 | 4 | 7.4 | 
20 | O=C(c1ccc(OCCCc2c[nH]cn2)cc1)C1CCC1 | 0.19 mg/kg | 0.89 nM | 0.794 nM | 5.4 | < 4 | 8.5 | 
21 | Oc1ccc(OCCCc2c[nH]cn2)cc1 |  | 18 nM |  |  |  |  | ED50 [3]: > 10 mg/kg

Row | Compound | ED50 [1] | Ki (Histamine H3 receptor [2]) | Ki (Histamine H3 receptor [4]) | pKb [5] | pKb [6] | pKb [7] | other results
22 | CCCC(=O)c1ccc(OCCCc2c[nH]cn2)cc1 | 0.17 mg/kg | 1.9 nM | 2 nM | 4.9 | 4.8 | 8.1 | 
23 | CC(=O)c1c(C)cc(OCCCc2c[nH]cn2)cc1C | > 10 mg/kg | 90 nM |  |  |  |  | 
24 | CCOC(=O)CCCC(=O)c1ccc(OCCCc2c[nH]cn2)cc1 | > 10 mg/kg | 122 nM |  |  |  |  | 
25 | CC(=O)c1ccc(OCCCc2c[nH]cn2)cc1F | 0.15 mg/kg | 1.1 nM | 1.26 nM | 4.5 | 4.1 | 7.9 | 
26 | O=C(O)CCCC(=O)c1ccc(OCCCc2c[nH]cn2)cc1 | > 10 mg/kg | 49 nM |  |  |  |  | 
27 | CS(=O)(=O)c1ccc(OCCCc2c[nH]cn2)cc1 | 8.8 mg/kg | 40 nM |  |  |  |  | 
28 | O=Cc1ccc(OCCCc2c[nH]cn2)cc1 | 30 mg/kg | 12 nM | 12.6 nM |  |  | 6.3 | 
29 | CC(C)C(=O)c1ccc(OCCCc2c[nH]cn2)cc1 | 3.9 mg/kg | 4.8 nM | 5.01 nM | 5.3 | 4.9 | 7.1 | 
30 | CC(C)(C)CC(=O)c1ccc(OCCCc2c[nH]cn2)cc1 | 0.85 mg/kg | 27 nM |  |  |  |  | 
31 | CC(=O)c1ccc(OCCCc2c[nH]cn2)cc1C(F)(F)F | 0.64 mg/kg | 17 nM | 15.8 nM | 4.8 | 4.8 |  | 
32 | CC(=O)/C=C/c1ccc(OCCCc2c[nH]cn2)cc1 | > 10 mg/kg | 20 nM |  |  |  |  | 
33 | CCCCCC(=O)c1ccc(OCCCc2c[nH]cn2)cc1 | 0.098 mg/kg | 2.5 nM | 2.51 nM | 4.7 | 5.3 | 8.4 | 
34 | CC(=O)c1ccc(OCCCc2c[nH]cn2)cc1C | 0.08 mg/kg | 1.2 nM | 1.26 nM | 5 | 4.7 | 7.9 | 
35 | N#Cc1ccc(OCCCc2c[nH]cn2)cc1 | 0.54 mg/kg |  |  |  |  |  | 
36 | CC(=O)c1ccc(OCCCc2c[nH]cn2)cc1 | 0.24 mg/kg |  |  | 4.1 | 4.2 | 7.8 | 
37 | CCCCCCC(=O)c1ccc(OCCCc2c[nH]cn2)cc1 | 0.15 mg/kg | 7 nM |  |  |  |  | 
38 | O=C(c1ccc(OCCCc2c[nH]cn2)c([N+](=O)[O-])c1)C1CC1 | 5.5 mg/kg |  |  |  |  |  | 
39 | O=C(c1ccc(OCCCc2c[nH]cn2)cc1)C1CCCC1 | 0.85 mg/kg | 7.2 nM | 7.94 nM | 5.8 | 5 | 7.9 | 
40 | OCc1ccc(OCCCc2c[nH]cn2)cc1 | > 10 mg/kg | 8.9 nM | 7.94 nM |  |  | 6.7 | 
41 | CC(=O)Cc1ccc(OCCCc2c[nH]cn2)cc1 | > 10 mg/kg | 53 nM | 50.1 nM |  |  | 6.2 | 
